In the library only some 1.7% were active in any assay of this set; here they are far more common.
Hck-Nef inh: inhibitors of Nef-activated human Hck kinase, primary screen, biochemical, Z-Lyte FRET, 384-well, Hck-YEEI. Tyrosine-protein kinase HCK (Homo sapiens), P08631. Recombinant Hck-YEEI plus Nef, Z-Lyte FRET kinase assay. inhibition, % at 20 µM. actives 0.68% (n = 220,000);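 active means Hck-Nef kinase inhibition above about 50%, limit read from the data; inactive means inhibition below that limit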
Target sequence (P08631 whole entry, looked up): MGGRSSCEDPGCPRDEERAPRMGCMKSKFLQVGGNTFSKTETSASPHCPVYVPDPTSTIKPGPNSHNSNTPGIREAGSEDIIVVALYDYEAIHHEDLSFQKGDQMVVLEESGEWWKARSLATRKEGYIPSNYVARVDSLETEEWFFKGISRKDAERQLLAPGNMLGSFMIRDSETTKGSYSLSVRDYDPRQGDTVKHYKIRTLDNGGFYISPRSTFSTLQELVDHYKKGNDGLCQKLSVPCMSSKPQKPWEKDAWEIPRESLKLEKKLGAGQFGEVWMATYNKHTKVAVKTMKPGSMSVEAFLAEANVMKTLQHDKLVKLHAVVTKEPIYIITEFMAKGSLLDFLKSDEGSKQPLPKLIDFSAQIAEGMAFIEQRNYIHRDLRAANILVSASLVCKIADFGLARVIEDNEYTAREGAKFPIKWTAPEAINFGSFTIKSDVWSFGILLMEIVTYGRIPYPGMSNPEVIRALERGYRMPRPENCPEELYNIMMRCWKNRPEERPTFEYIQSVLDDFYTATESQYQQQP
Runt-SMMHC FRET: inhibitors of RUNX1 Runt–CBFb-SMMHC binding, primary screen, biochemical, FRET, Cerulean-Runt, Venus-CBFb-SMMHC, uHTS; Runt-related transcription factor 1 (Homo sapiens) + Core-binding factor subunit beta …; Cerulean-Runt/Venus-CBFb-SMMHC FRET ratio 530/480, 1 h; inhibition, % at 20 µM; actives 0.74% (n = 220,000);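 active means mean inhibition across duplicate retests at 20 µM reaching about 50%, limit read from the data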;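 further: inhibitors lower the FRET ratio by blocking Runt binding to CBFb-SMMHC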
Runt-CBFb FRET: inhibitors of RUNX1 Runt–CBFb binding, primary screen, biochemical, FRET, Cerulean-Runt, Venus-CBFb, uHTS. inhibition, % at 20 µM. Cerulean-Runt/Venus-CBFb FRET ratio 530/480, 1 h. actives 0.46% (n = 220,000). Runt-related transcription factor 1 (Homo sapiens) + Core-binding factor subunit beta …;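 active means inhibition over about 50% at 20 µM in the single-dose screen, limit read from the data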
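System: Cerulean-labeled Runt domain protein | Quantity: 100 nM of each labeled protein | Schedule: 1 h compound exposure, room temperature | Detection: Fluorescence energy transfer, 422 nm excitation, 530/480 nm emission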
RanGTP-Impb inh: inhibitors of RanGTP-importin-beta interaction, primary screen, biochemical, FRET, CFP-Ran, YFP-importin-beta, homogeneous | cell-free CFP-Ran/YFP-importin-beta FRET ratio | inhibition, % (no concentration beside the values) | actives 1.1% (n = 300,000) | AID 2216, 2009;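 active means more than half of the replicate wells show a fall in the fluorescence ratio signal beyond about 16%, limit read from the data, passing the limit was not always enough; inconclusive means exactly half of the replicate wells pass the set limit; inactive means fewer than half of replicates pass the limit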
YIC FRET counter: YIC intramolecular FRET probe signal interference, dose response, counter-screen for RanGTP-importin-beta inhibitor project, biochemical, fluorescence FRET; actives 40% (n = 1,000); AID 435026, 2010; shares compounds with RanGTP-Impb inh; IC50, µM; Purified YIC probe, intramolecular FRET ratio YFP/CFP;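 active means fitted half-maximal inhibitory concentration no more than tenfold above the top dose tested; inconclusive means flat fit with 30 to 70% activity, or poor fit; inactive means half-maximal concentration beyond tenfold above the top dose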
A number is an active result.

For Cc1nc2c(s1)sc1ccccc12 the results were Hck-Nef inh inactive, Runt-SMMHC FRET inactive, Runt-CBFb FRET inactive and RanGTP-Impb inh inactive.
`CCOc1cccc(N2CCN(CCNC(=O)Nc3ccc(C)cc3)CC2)c1C` gave RanGTP-Impb inh inactive.
`COCCC(=O)Nc1c(-c2ccccc2)c2cc(Br)ccc2[nH]c1=O` gave RanGTP-Impb inh inactive.
`CC(=O)c1cccc(N=Nc2c(-c3ccccc3)[nH]n(-c3ccccc3)c2=O)c1` gave Hck-Nef inh inactive, Runt-SMMHC FRET inactive, Runt-CBFb FRET inactive and RanGTP-Impb inh inactive.
O=C(CN1C(=O)COc2ccccc21)N1CCCC1 was read as RanGTP-Impb inh inactive.
For COc1ccc(C)cc1S(=O)(=O)Nc1ccccc1 the results were Hck-Nef inh inactive, Runt-SMMHC FRET inactive, Runt-CBFb FRET inactive and RanGTP-Impb inh inactive.
CCOc1ccc2nc(SCC#N)c(C#N)cc2c1 was read as Hck-Nef inh inactive, Runt-SMMHC FRET inactive, Runt-CBFb FRET inactive and RanGTP-Impb inh inactive.
For COc1ccc(-c2cc3nc(C)cc(N4CC(C)CC(C)C4)n3n2)cc1 (centres undefined) the results were Hck-Nef inh inactive, Runt-SMMHC FRET inactive, Runt-CBFb FRET inactive and RanGTP-Impb inh inactive.
For CCCCc1cc(=O)oc2c(C)c(OCC(=O)NCc3ccccn3)ccc12 the results were RanGTP-Impb inh 31 and YIC FRET counter inactive.
Screening N#Cc1ccccc1NC(=O)C1CC(=O)N(c2ccc3c4c(cccc24)CC3)C1 (centres undefined) returned Hck-Nef inh inactive, Runt-SMMHC FRET inactive, Runt-CBFb FRET inactive, RanGTP-Impb inh 22 and YIC FRET counter inactive.
CC1(C)CCC[C@]2(C)[C@H]3CC(=O)O[C@]3(C)CC[C@@H]12 was read as RanGTP-Impb inh 21 and YIC FRET counter inactive.
CC(C)C(=O)NC(=S)Nc1ccc(S(=O)(=O)N2CCN(C)CC2)cc1 was read as Hck-Nef inh inactive, Runt-SMMHC FRET inactive, Runt-CBFb FRET inactive and RanGTP-Impb inh inactive.
Screening CCN(CC)Cc1c(O)ccc2c(C)c(CC(=O)OC)c(=O)oc12 returned Hck-Nef inh 73, Runt-SMMHC FRET 80, Runt-CBFb FRET 117, RanGTP-Impb inh 32 and YIC FRET counter 14.
For Cc1cccc(C)c1NC(=O)C1c2cccc[n+]2CC(=O)N1Cc1cccs1 (centres undefined) the results were Hck-Nef inh inactive, Runt-SMMHC FRET inactive, Runt-CBFb FRET inactive, RanGTP-Impb inh 23 and YIC FRET counter inactive.
Nc1cc(=O)nc(SCC(=O)Nc2cccc3ccccc23)n1CCc1ccccc1 was read as Hck-Nef inh inactive, Runt-SMMHC FRET inactive, Runt-CBFb FRET inactive and RanGTP-Impb inh inactive.
Screening CCOC(=O)c1c(NC(=S)N2CCN(C)CC2)sc2c1CCN(C(=O)OCC)C2 returned Hck-Nef inh inactive, Runt-SMMHC FRET inactive, Runt-CBFb FRET inactive and RanGTP-Impb inh inactive.
CCOC(=O)C1=C(C)NC2=C(C(=O)C(C(=O)OCC)C(c3cccc(OC)c3)C2)C1c1ccccn1 (centres undefined) was read as Hck-Nef inh inactive, Runt-SMMHC FRET 89, Runt-CBFb FRET inactive, RanGTP-Impb inh 26 and YIC FRET counter 21.
`O=[N+]([O-])c1ccc(S(=O)(=O)Nc2nnc(C3CCCCC3)s2)cc1` gave RanGTP-Impb inh 20 and YIC FRET counter inactive.
Screening Cc1ccc(S(=O)(=O)N2CCC(=O)N(C(COCc3ccc(Cl)cc3)Cc3ccccc3)CC2)cc1 (centres undefined) returned Hck-Nef inh inactive, Runt-SMMHC FRET inactive, Runt-CBFb FRET inactive and RanGTP-Impb inh inactive.
Screening CC(NC(=O)C(C)N1c2cccc3cccc(c23)S1(=O)=O)c1ccccc1 (centres undefined) returned RanGTP-Impb inh inactive.
For CCCn1nc(C(=O)NNC(=O)c2cccc(S(=O)(=O)NC(C)C)c2)c2ccccc2c1=O the results were RanGTP-Impb inh inactive.
COc1c2ccccc2nc2ccccc12 was read as RanGTP-Impb inh 41 and YIC FRET counter 14.
`CN1CCN(C(=O)c2ccc(-c3cccs3)s2)CC1` gave Hck-Nef inh inactive, Runt-SMMHC FRET inactive, Runt-CBFb FRET inactive and RanGTP-Impb inh inactive.
For CC(C)Cc1ccc(CN2CCC(n3nccc3NC(=O)C3CCCC3)CC2)cc1 the results were RanGTP-Impb inh 22 and YIC FRET counter inactive.
Screening CCOC(=O)c1c(NC(=O)c2cccc(N3C(=O)CCC3=O)c2)sc2c1CCN(CC)C2 returned RanGTP-Impb inh 21 and YIC FRET counter inactive.
CCOC(=O)/C(C#N)=C1\C(=O)N(Cc2ccccc2)c2ccccc21 was read as Hck-Nef inh inactive, Runt-SMMHC FRET inactive, Runt-CBFb FRET inactive and RanGTP-Impb inh inactive.
`COc1ccc2nc(C)c3cc(C)oc3c2c1` gave Hck-Nef inh inactive, Runt-SMMHC FRET inactive and Runt-CBFb FRET inactive.
`CNC(=O)c1c(C)[nH]c(=S)c(C#N)c1-c1ccco1` gave Hck-Nef inh inactive, Runt-SMMHC FRET inactive, Runt-CBFb FRET inactive, RanGTP-Impb inh 31 and YIC FRET counter inactive.
CCCN(CCC)C1=CC(=[N+]2CCCC2)CC(C)(C)C1 was read as Hck-Nef inh inactive, Runt-SMMHC FRET inactive, Runt-CBFb FRET inactive and RanGTP-Impb inh inactive.
`Cc1noc(C)c1NC(=O)Nc1ccc2c(c1)C(=O)N([C@H](C)CO)C[C@@H](C)[C@@H](CN(C)C(=O)Nc1c(C)noc1C)OCCCC[C@@H](C)O2` gave YIC FRET counter inactive.
CC(=O)Nc1cc(C(=O)NCc2ccco2)ccc1Sc1ccc(Cl)cc1 was read as Hck-Nef inh inactive, Runt-SMMHC FRET inactive, Runt-CBFb FRET inactive and RanGTP-Impb inh inactive.
CC12OC1C1(O)CCCC1=CC2=O (centres undefined) was read as RanGTP-Impb inh 20 and YIC FRET counter inactive.
For COc1ccc(-c2c(C)c3ccc(O)cc3oc2=O)cc1 the results were RanGTP-Impb inh 19 and YIC FRET counter 22.
`COc1ccc(N2Cc3ccccc3/C2=N\C(=O)Nc2ccccc2)cc1` gave Hck-Nef inh inactive, Runt-SMMHC FRET inactive, Runt-CBFb FRET inactive, RanGTP-Impb inh 17 and YIC FRET counter inactive.
Cc1ccc(-n2c(O)c(C=Nc3ccc4c(c3)OCO4)c3ccccc3c2=O)cc1C was read as Hck-Nef inh inactive, Runt-SMMHC FRET inactive, Runt-CBFb FRET inactive, RanGTP-Impb inh 19 and YIC FRET counter 28.
`CC(NCc1cccs1)C(=O)NC1CCCCC1` (centres undefined) gave Hck-Nef inh inactive, Runt-SMMHC FRET inactive, Runt-CBFb FRET inactive, RanGTP-Impb inh 17 and YIC FRET counter inactive.

Screening results as filed in PubChem.
